Data set [1] relates to RAW264.7. Nature of the data set: Antiinflammatory activity in mouse RAW264.7 cells assessed as residual LPS-induced iNOS protein level at 10 uM by Western blotting analysis. On the technique in general: Immunoblotting shows a protein as a band on a membrane.
Data set [2] has as its system RAW264.7. Nature of the data set: Antiinflammatory activity in mouse RAW264.7 cells assessed as inhibition of LPS-induced COX2 protein expression at 10 uM by Western blotting analysis. The format is functional. The procedure, abridged: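 RAW264.7 macrophages (ATCC) stimulated with LPS and treated at 10 μM. iNOS and COX-2 protein levels were quantified by immunoblot and expressed as % of LPS-only control cells (100%). Means ± SEM, n = 6.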

A further data set deals with HepG2. Nature of the data set: Cytotoxicity against human HepG2 cells by MTT assay. Type of data set: functional, cell-based. Background: Formazan colour is commonly taken as a measure of viable cells.
The subject of the next data set is MCF7. Nature of the data set: Cytotoxicity against human MCF7 cells by MTT assay. The format is functional, cell-based.
The test system of the next data set is MDA-MB-231. Nature of the data set: Cytotoxicity against human MDA-MB-231 cells by MTT assay. The format is functional, cell-based.
The nature of data set [3]: Cytotoxicity against human Hep3B cells by MTT assay. Type of data set: functional, cell-based, Hep 3B2.
The subject of data set [4] is beta-actin protein expression. As to the kind of experiment: Toxicity in mouse RAW264.7 cells assessed as inhibition of beta-actin protein expression at 10 uM by Western blotting analysis; values are per cent of control.

Structures are written as SMILES.

`C[C@H]([C@H](O)[C@@H]1OC(=O)[C@H](C)[C@@H]1C)[C@H]1CC[C@H]2[C@@H]3CCC4=CC(=O)C=C[C@]4(C)[C@H]3CC[C@]12C` [PARAMINABEOLIDE D]: the residual iNOS protein level at 10 µM in the data set on RAW264.7 [1] worked out at 43.3%.

For the compound `C[C@@H]([C@H]1CC[C@H]2[C@@H]3CCC4=CC(=O)C=C[C@]4(C)[C@H]3CC[C@]12C)[C@H]1CC[C@H](C)C(=O)O1` [MINABEOLIDE 4], the COX-2 expression (% of LPS control) at 10 µM in the data set with RAW264.7 [2] worked out at 22.4%. In addition, the residual iNOS protein level at 10 µM in the data set with RAW264.7 [1] came out at 23.2%.

On to `CC(=O)OC[C@]12CC[C@H]3[C@@H](CCC4=CC(=O)C=C[C@@]43C)[C@@H]1CC[C@@H]2[C@H](C)[C@H]1CC(C)=C(C)C(=O)O1` [MINABEOLIDE 2], for which the COX-2 expression (% of LPS control) at 10 µM in the data set on RAW264.7 [2] came to 51.2%. In addition, the residual iNOS protein level at 10 µM in the data set on RAW264.7 [1] stood at 45.7%.

On to `CC(=O)OC[C@]12CC[C@H]3[C@@H](CCC4=CC(=O)C=C[C@@]43C)[C@@H]1CC[C@@H]2[C@H](C)[C@H](O)[C@@H]1OC(=O)[C@H](C)[C@H]1C` [PARAMINABEOLIDE C], for which the residual iNOS protein level at 10 µM in the data set on RAW264.7 [1] was determined as 37.9%.

With `CC1=C(C)C(=O)O[C@@H]([C@@H](C)[C@H]2CC[C@H]3[C@@H]4CCC5=CC(=O)C=C[C@]5(C)[C@H]4CC[C@]23C)C1` [MINABEOLIDE 1], the concentration for half-maximal inhibition (IC50) (usually the concentration that gives 50% inhibition) in the data set with HepG2 was 5.2 µM; with MCF7, 18.7 µM. Besides, the COX-2 expression (% of LPS control) at 10 µM with RAW264.7 [2] was found to be 18.3%. The residual iNOS protein level at 10 µM with RAW264.7 [1] came to 9.6%.

For `CC(=O)OC[C@]12CC[C@H]3[C@@H](CCC4=CC(=O)C=C[C@@]43C)[C@@H]1CC[C@@H]2[C@H](C)[C@H]1C[C@H](C)[C@H](C)C(=O)O1` [PARAMINABEOLIDE B], the IC50 was found to be 14.9 µM in the data set with MCF7 and 19.3 µM with MDA-MB-231. Also, the residual iNOS protein level at 10 µM in the data set with RAW264.7 [1] stood at 7.3%.

As to `COc1cccc2c1C(=O)c1c(O)c3c(c(O)c1C2=O)C[C@@](O)(C(=O)CO)C[C@@H]3O[C@H]1C[C@H](N)[C@H](O)[C@H](C)O1` [DOXORUBICIN], the IC50 in data set [3] came out at 0.7 µM.

For `CC(=O)OC[C@]12CC[C@H]3[C@@H](CCC4=CC(=O)C=C[C@@]43C)[C@@H]1CC[C@@H]2[C@H](C)[C@H]1CC[C@H](C)C(=O)O1` [MINABEOLIDE 5], the COX-2 expression (% of LPS control) at 10 µM in the data set with RAW264.7 [2] stood at 31.3%. Moreover, the residual iNOS protein level at 10 µM in the data set on RAW264.7 [1] is 6.3%.

As for `CC1=C(C)C(=O)O[C@@H]([C@@H](C)[C@H]2CC[C@H]3[C@@H]4CCC5=CC(=O)C=C[C@]5(C)[C@H]4CC[C@]23C=O)C1` [PARAMINABEOLIDE A], the 50% inhibitory concentration (IC50) with HepG2 is 8 µM. Moreover, the residual activity (commonly the share of the control activity or signal that is left under treatment) at 10 µM in data set [4] amounted to 66.5%. For the same compound, in the data set with RAW264.7 [1], the residual iNOS protein level at 10 µM is 11%.

Values taken from ChEMBL document CHEMBL1782008, “Paraminabeolides A-F, cytotoxic and anti-inflammatory marine withanolides from the soft coral Paraminabea acronocephala” (J Nat Prod, 2011).
